# Measured values: ChEMBL document CHEMBL1123247, “Nucleoside conjugates. 7. Synthesis and antitumor activity of 1-beta-D-arabinofuranosylcytosine conjugates of ether lipids” (J Med Chem, 1986)
# How the values were obtained:
# L1210 [1] = assay: Antitumor activity against the ic implanted L1210 lymphoid leukemia in mice expressed as optimal dose (1 qd treatment schedule) required to produce greatest increase in life span was determined
# L1210 [2] = assay: Antitumor activity against ip implanted L1210 leukemia in mice expressed as active dose range (1-5qd treatment schedule) required to produce increase in life span by >25% was determined; Range is 40-80; type: functional, Mus musculus
# In short: (§1)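 DBA/2J mice, groups of 6 (23-28 g), were inoculated ip with 1 × 10^6 L1210 cells on day 0. Dosing was ip from 24 h, in 0.9% NaCl with 0.5% Tween-80 (sonicated solution or suspension). Mice were observed daily until death or day 45. Median survival T/C followed NCI protocols, and ILS = (T/C − 1) × 100. Active range means doses giving ILS ≥25%; optimal dose means greatest ILS.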
# L1210 [3] = assay: Antitumor activity was determined against the ip implanted L1210 leukemia in mice by percent median survival rate (treated/control) at 400 mg/kg (treatment of 1qd schedule) dosage; 27.5/7.0; type: functional, Mus musculus; conditions: route intraperitoneal
# In short: (§2)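 DBA/2J mice, 23-28 g, in groups of 6, were inoculated ip with 1×10^6 L1210 cells on day 0. Dosing was ip starting 24 h later on the stated daily schedules. Conjugates were given as sonicated solutions and reference prodrugs as suspensions in 0.9% NaCl with 0.5% Tween-80. Mice were observed daily until death or 45 days. Median survival T/C was calculated from survivors per NCI protocols.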
# L1210 [4] = assay: Antitumor activity was determined against the ic implanted L1210 lymphoid leukemia in mice by range in survival days at 167 mg/kg (treatment of 1, 5, 9qd schedule) dosage; Range is 14-22; type: functional, Mus musculus
# L1210 [5] = assay: Antitumor activity was determined against the ip implanted L1210 leukemia in mice by 45-day survivors in mice at 80 mg/kg (treatment of 1-5qd schedule) dosage; type: functional, Mus musculus; conditions: route intraperitoneal
# In short: (§3)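 DBA/2J mice in groups of 6 (wt 23-28 g) were inoculated ip with 1×10^6 L1210 cells on day 0. Dosing was ip from 24 h, in 0.9% NaCl with 0.5% Tween-80 (conjugates sonicated), across a range of doses. Mice were observed daily until death or 45 days. Median T/C was computed from survivors per NCI protocols, and ILS = (T/C − 1)×100.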
# L1210 [6] = assay: Antitumor activity was determined against the ic implanted L1210 lymphoid leukemia in mice by percent increase in life span at 100 mg/kg (treatment of 1-9qd schedule) dosage; type: functional, Mus musculus
# In short: (§4)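 DBA/2J mice, groups of 6 (26-32 g), got 1 × 10^5 L1210 cells ic on day 0. Dosing was ip starting 24 h later, as a sonicated solution or suspension in 0.9% NaCl with 0.5% Tween-80, over a wide dose range. Mice were followed daily until death. Median survival T/C was taken from survivors per NCI protocols, and ILS = (T/C − 1) × 100. Active range means doses giving ILS ≥25%; optimal dose means greatest ILS.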
# Glioblastoma cell line = assay: Compound was tested for the inhibition of glioblastoma; type: functional, cell-based; conditions: Homo sapiens
# In short: (§5)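 Human leukemia and solid tumor cells in culture were exposed to compound for 48 h. Viability was scored by trypan blue dye exclusion. IC50 (50% inhibition) was estimated from response curves of three separate experiments.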
# L1210 [7] = assay: Antitumor activity was determined against the ic implanted L1210 lymphoid leukemia in mice by change in […] at 300 mg/kg (treatment of 1-5qd schedule) dosage; type: functional, Mus musculus
# In short: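 DBA/2J mice, 6 per group (wt 26-32 g), inoculated ic with 1×10^5 L1210 cells on day 0. Dosing ip began 24 h after inoculation, with a sonicated solution or suspension in 0.9% NaCl containing 0.5% Tween-80, given over a range of doses. Animals were followed daily until death. Body weight change, median survival T/C, and %ILS = (T/C − 1) × 100 were computed from survivors per NCI protocols.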
# [8] = system: Non-small cell lung cancer cell line; assay: Compound was tested for the inhibition of non- small cell lung cancer; type: functional, cell-based; conditions: Homo sapiens
# In short: as §5
# L1210 [9] = assay: Antitumor activity was determined against the ip implanted L1210 leukemia in mice by range in survival days at 200 mg/kg (treatment of 1-5qd schedule) dosage; Range is 15-17; type: functional, Mus musculus; conditions: route intraperitoneal
# In short: as §2
# P388 [10] = assay: Antitumor activity was determined against the ip implanted P388 leukemia in mice by percent increase in life span at 200 mg/kg (treatment of 1-5qd schedule) dosage; type: functional, Mus musculus; conditions: route intraperitoneal
# In short: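 DBA/2J mice, 23-33 g, in groups of 6, were inoculated ip with 1×10^6 P388 cells on day 0. Dosing was ip from 24 h on the stated schedules, in 0.9% NaCl with 0.5% Tween-80 (sonicated solution or suspension). Survival was followed daily until death or 45 days. Median T/C was calculated from survivors per NCI protocols, with ILS = (T/C − 1) × 100.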
# P388 [11] = assay: Antitumor activity was determined against the ip implanted P388 leukemia in mice by range in survival days at 67 mg/kg (treatment of 1,5,9qd schedule) dosage; Range is 21-31; type: functional, Mus musculus; conditions: route intraperitoneal
# P388 [12] = assay: Antitumor activity was determined against the ip implanted P388 leukemia in mice by range in survival days at 60 mg/kg (1-5qd treatment schedule) dosage; Range is 35->45; type: functional, Mus musculus; conditions: route intraperitoneal
# L1210 [13] = assay: Antitumor activity was determined against the ic implanted L1210 lymphoid leukemia in mice by percent median survival rate (treated/control) at 300 mg/kg (1 qd treatment schedule) dosage; 21.0/7.0; type: functional, Mus musculus
# L1210 [14] = assay: Antitumor activity against ip implanted L1210 leukemia in mice expressed as active dose range (1 qd treatment schedule) required to produce increase in life span by >25% was determined; Range is 50-400; type: functional, Mus musculus
# In short: as §1
# P388 [15] = assay: Antitumor activity was determined against the ip implanted P388 leukemia in mice by percent median survival rate (treated/control) at 60 mg/kg (1-5qd treatment schedule) dosage; >45.0/11.0; type: functional, Mus musculus; conditions: route intraperitoneal
# L1210 [16] = assay: Antitumor activity was determined against the ic implanted L1210 lymphoid leukemia in mice by percent median survival rate (treated/control) at 80 mg/kg (1-5qd treatment schedule) dosage; 22.0/8.0; type: functional, Mus musculus
# L1210 [17] = assay: Antitumor activity was determined against the ic implanted L1210 lymphoid leukemia in mice by change in body weight at 300 mg/kg (1 qd treatment schedule) dosage
# P388 [18] = assay: Antitumor activity was determined against the ip implanted P388 leukemia in mice by range in survival days at 500 mg/kg (1 qd treatment schedule) dosage; Range is 35->45; conditions: route intraperitoneal
# L1210 [19] = assay: Antitumor activity was determined against the ip implanted L1210 leukemia in mice by 45-day survivors in mice at 300 mg/kg (treatment of 1qd schedule) dosage; type: functional, Mus musculus; conditions: route intraperitoneal
# In short: as §3
# L1210 [20] = assay: Antitumor activity against the ic implanted L1210 lymphoid leukemia in mice expressed as optimal dose (1 qd treatment schedule) required to produce greatest increase in life span was determined; type: functional, Mus musculus
# In short: as §4
structure (smiles),measurement,setting,value
CCCCCCCCCCCCCCCCOCC(COP(=O)(O)OP(=O)(O)OC[C@H]1O[C@@H](n2ccc(N)nc2=O)[C@@H](O)[C@@H]1O)OC(=O)CCCCCCCCCCCCCCC (mixture of isomers),Optimal dose,L1210 [1],500 mg
same,Active dose range,L1210 [2],40 mg/kg/day
same,T/C,L1210 [3],27.5%
same,Range,L1210 [4],14
same,Survivors,L1210 [5],0
Nc1ccn([C@@H]2O[C@H](CO)[C@@H](O)[C@@H]2O)c(=O)n1 [CYTARABINE],ILS,L1210 [6],100
same,IC50,Glioblastoma cell line,> 100 µM
same,Weight change,L1210 [7],-6.1
same,IC50,[8],34 µM
same,Range,L1210 [9],15
same,ILS,P388 [10],109
CCCCCCCCCCCCCCCCCCOCC(COP(=O)(O)OP(=O)(O)OC[C@H]1O[C@@H](n2ccc(N)nc2=O)[C@@H](O)[C@@H]1O)OC(=O)CCCCCCCCCCCCCCC (mixture of isomers),Range,P388 [11],21
CCCCCCCCCCCCCCCC(=O)OC[C@H](COP(=O)(O)OP(=O)(O)OC[C@H]1O[C@@H](n2ccc(N)nc2=O)[C@@H](O)[C@@H]1O)OC(=O)CCCCCCCCCCCCCCC,Range,P388 [12],35
same,median survival time,L1210 [13],21 days
same,Active dose range,L1210 [14],50 mg/kg/day
same,T/C,P388 [15],>45%
same,median survival time,L1210 [16],22 days
same,Weight change,L1210 [17],-0.88 g mouse-1
same,Range,P388 [18],35
same,Survivors,L1210 [19],1
same,Optimal dose,L1210 [20],300 mg
